Laboratory results taken from PubChem BioAssay.
Activity calls are given as the source filed them.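 The calls were made as follows, unless noted: active = inhibition at or above 50% at 10 µM; inactive = inhibition below 50%.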

What was measured:
[1] = inhibitors of TNFa-induced NFkB p65 translocation, primary screen, imaging, HUVEC, MLSMR starter and 10KST1 sets (AID 438;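 active = inhibition above 20% together with a positive visual image hit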;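 also: compound added about 3h40 before a 20 min TNFalpha stimulation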;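 as to inhibition: signal is the nuclear over cytoplasmic p65 intensity ratio per well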); conditions: HUVEC TNFa-induced p65 nuclear translocation; cell count: measured here: nuclei count (cytotoxicity indicator), at 2.08 µM; inhibition: at 2 µM, stronger effect = higher value, 0% TNFa-plus-vehicle, 100% no-TNFa wells
[2] = reduction of polyQ htt aggregates in cells – imaging, exon1htt(103Q)mCFP cells, high-content imaging, primary screen (AID 483;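 active = visual image review flags a hit and inhibition of aggregation exceeds 20%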;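 also: compound exposure lasted 3 days before fixation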;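 as to nuclei count: percent of the per-plate median nuclei count of sample wells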); conditions: exon1htt(103Q)mCFP cell line, aggregate imaging, at 2 µM; inhibition of aggregation: stronger effect = higher value; nuclei count: measured here: cell count, toxicity
[3] = endothelial E-selectin expression blockers – imaging, HUVEC, immunofluorescence, MLSMR starter and 10KST1 sets, primary screen (AID 487;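 active = visually confirmed hit in the image check and inhibition above 20%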;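 as to inhibition: signal is fraction of cell area covered by stained E-selectin grains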;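 as to nuclei count: 100% = median nuclei count of all wells on the same plate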); conditions: HUVEC TNFalpha-induced E-selectin immunofluorescence imaging, at 2 µM; inhibition: stronger effect = higher value; nuclei count: measured here: cell number, toxicity
[4] = target: Voltage-gated potassium channel subunit beta-2 (Rattus norvegicus) (UniProt P62483); test: inhibitors of rat Kvbeta2 reductase activity – biochemical, NADPH fluorescence, primary screen (AID 622;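 active = fluorescence slope higher than the sample average by over 3 SD, cut at about -0.22 in these data, passing the limit was not always enough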;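 also: slope of raw intensity against log time taken from 70 to 1610 s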); conditions: recombinant KvBeta, 4-cyanobenzaldehyde reduction, at 10 µM, stronger effect = higher value
Voltage-gated potassium channel subunit beta-2 (Rattus norvegicus), sequence (P62483 whole entry, looked up): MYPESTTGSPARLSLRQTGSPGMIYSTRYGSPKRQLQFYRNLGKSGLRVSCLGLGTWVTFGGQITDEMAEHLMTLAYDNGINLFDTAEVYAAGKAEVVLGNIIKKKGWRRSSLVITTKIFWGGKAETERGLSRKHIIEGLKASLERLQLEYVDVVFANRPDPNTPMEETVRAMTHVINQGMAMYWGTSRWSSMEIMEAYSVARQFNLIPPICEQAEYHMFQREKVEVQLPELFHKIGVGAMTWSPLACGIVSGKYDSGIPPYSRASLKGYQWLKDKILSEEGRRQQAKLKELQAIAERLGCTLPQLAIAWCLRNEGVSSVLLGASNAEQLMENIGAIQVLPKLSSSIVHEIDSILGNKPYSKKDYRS

[5] = target: Voltage-gated potassium channel subunit beta-2 (Rattus norvegicus) (UniProt P62483); test: enhancers of rat Kvbeta2 NADPH turnover – biochemical, NADPH fluorescence, primary screen (AID 623;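 active = NADPH fluorescence slope more negative than the mean of all samples by about 3 SD, 99.7% confidence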;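 also: fluorescence intensity change per second fitted from 20 to 320 s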); conditions: Recombinant KvBeta, NADPH fluorescence decrease slope, 10 min; at 10 µM; stronger effect = lower value
[6] = target: Muscarinic acetylcholine receptor M4 (Homo sapiens) (UniProt P08173); test: M4-linked GIRK flux change, two-sided – cell-based, HEK293 M4/GIRK, thallium flux, BTC-AM, M4 allosteric agonist project, primary screen (AID 625;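 active = fluorescence slope after compound addition differing from the mean of all tested samples at 99.7% confidence, mostly higher but some lower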;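 also: thallium influx through GIRK channels coupled to M4 in HEK293 cells with BTC-AM dye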); conditions: at 10 µM, actives lie on both sides
Muscarinic acetylcholine receptor M4 (Homo sapiens), sequence (P08173 whole entry, looked up): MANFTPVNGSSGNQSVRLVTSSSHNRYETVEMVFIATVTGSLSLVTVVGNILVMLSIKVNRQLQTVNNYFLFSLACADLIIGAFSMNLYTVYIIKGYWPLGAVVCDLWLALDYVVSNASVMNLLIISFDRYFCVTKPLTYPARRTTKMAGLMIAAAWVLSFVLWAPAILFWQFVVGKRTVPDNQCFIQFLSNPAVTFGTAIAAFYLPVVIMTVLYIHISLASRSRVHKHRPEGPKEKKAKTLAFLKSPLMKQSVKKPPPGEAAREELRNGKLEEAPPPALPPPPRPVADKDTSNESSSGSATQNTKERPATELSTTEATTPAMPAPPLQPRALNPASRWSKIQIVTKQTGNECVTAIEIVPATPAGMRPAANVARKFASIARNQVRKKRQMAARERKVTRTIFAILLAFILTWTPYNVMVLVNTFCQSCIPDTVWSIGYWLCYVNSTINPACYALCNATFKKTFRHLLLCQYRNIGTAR
In short: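 Material: HEK293 cells with M4 receptor and GIRK channels; Times: cells overnight at 37 °C, BTC-AM loading 1 h, reads 2 min total; Technique: kinetic BTC-AM fluorescence sampled at 1 Hz, 10 s pre-addition baseline; Read-out basis: slope over 15–24 s of trace normalized to starting intensity; Controls: carbachol positive, DMSO negative.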

[7] = blockers of RIG-like receptor reporter activation – cell-based, Sendai virus stimulus, luciferase, 10K MLSCN set, TLR/RLR signaling modifier project, primary screen (AID 602276); conditions: HEK293 RL24 IRF3 luciferase reporter, at 10 µM, stronger effect = higher value;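 also: firefly luciferase from ISG56 promoter only with Renilla not read in this screen; 0% = Sendai virus plus DMSO and 100% = medium plus DMSO without virus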
[8] = TLR3 IRF3 reporter activation blockers – cell-based, poly I:C stimulus, luciferase, 10K MLSCN set, primary screen (AID 602277;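 active = inhibition of the reporter signal at or above 50%; inactive = inhibition below 50%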); conditions: HEK293-TLR3 RL24 IRF3 luciferase reporter, at 10 µM, stronger effect = higher value

SMILES	cell count [1]	inhibition [1]	inhibition of aggregation [2]	nuclei count [2]	inhibition [3]	nuclei count [3]	fluorescence slope [4]	NADPH fluorescence slope [5]	fluorescence slope [6]	inhibition [7]	inhibition [8]
CN(C(=O)CSc1nc2c(c(=O)[nH]1)CCCC2)C1CCCCC1	820	-0.9% (inactive)	-33.2% (inactive)	117%	-253% (inactive)	120%	-0.504 (inactive)	4e-05 (inactive)	0.00553 (inactive)	4.83% (inactive)	18.3% (inactive)
Cn1c(=O)c2c(nc(SCC(=O)NCc3ccc4c(c3)OCO4)n2Cc2ccccc2)n(C)c1=O	641	-14.8% (inactive)	10.5% (inactive)	104%	-33% (inactive)	115%	-0.473 (inactive)	-3.8e-05 (inactive)	0.0042 (inactive)	12.6% (inactive)	11.8% (inactive)
COC(=O)c1cc(NS(=O)(=O)c2ccc3c(c2)CCC(=O)N3)cc(C(=O)OC)c1	384	-2.9% (inactive)	-24.1% (inactive)	108%	-255% (inactive)	115%	-0.464 (inactive)	2.6e-05 (inactive)	0.00663 (inactive)	-11.6% (inactive)	79.6% (active)
O=C1C=C(NCc2ccco2)C2(CCCCC2)O1	495	7.6% (inactive)	0.6% (inactive)	97.5%	-229% (inactive)	125%	-0.569 (inactive)	-5.7e-05 (inactive)	0.00577 (inactive)	17.4% (inactive)	20.2% (inactive)
CN(CC(=O)N1CCN(C2CCCCC2)CC1)S(=O)(=O)c1cccc2nsnc12	367	0.8% (inactive)	-4.6% (inactive)	102%	36% (inactive)	94.6%	-0.379 (inactive)	8e-05 (inactive)	0.00544 (inactive)	13% (inactive)	28.3% (inactive)
Cc1cccc(C(=O)N2CCN(C(=O)c3cccc(C)c3)C(C)C2)c1 (stereo not drawn)	394	-3.8% (inactive)	3.6% (inactive)	113%	-31.8% (inactive)	114%	-0.311 (inactive)	1.4e-05 (inactive)	0.00692 (inactive)	-15.5% (inactive)	-12% (inactive)
Cc1cc(=O)n2[nH]c(COc3ccccc3)nc2n1	203	-7.9% (inactive)	31.3% (inactive)	101%	-85.5% (inactive)	91.6%	-0.531 (inactive)	-4.3e-05 (inactive)	0.00471 (inactive)	6.61% (inactive)	14.8% (inactive)
CCOc1ccc(NC(=O)CN2CCN(CC(=O)Nc3ccc(F)c(F)c3)CC2)cc1	409	3.1% (inactive)	-0.9% (inactive)	105%	-60.2% (inactive)	99.8%	-0.435 (inactive)	4.4e-05 (inactive)	0.00651 (inactive)	12.5% (inactive)	23% (inactive)
O=C(O)C1C2C=CC(O2)C1C(=O)NCc1ccc(Cl)cc1 (stereo not drawn)	714	-7.5% (inactive)	22.6% (inactive)	95.5%	16.4% (inactive)	100%	-0.531 (inactive)	-3.3e-05 (inactive)	0.0043 (inactive)	11.9% (inactive)	5.33% (inactive)
COC(=O)Cc1c(C)nc2nc(-c3ccco3)[nH]n2c1=O	409	1.2% (inactive)	5.5% (inactive)	93.6%	-28.5% (inactive)	105%	-0.467 (inactive)	-4e-05 (inactive)	0.00635 (inactive)	9.5% (inactive)	19.1% (inactive)
CCN(CC)CCCN(Cc1cc2cc(OC)ccc2[nH]c1=O)C(=O)Nc1ccccc1	327	7.1% (inactive)	-3.3% (inactive)	86.4%	-31.9% (inactive)	105%	-0.382 (inactive)	-5.9e-06 (inactive)	0.00643 (inactive)	17.1% (inactive)	29.7% (inactive)
CCOc1ccccc1CN1C(=O)c2ccccc2C1C(=O)NCC1CCCO1 (stereo not drawn)	350	7.9% (inactive)	6.8% (inactive)	107%	-214% (inactive)	114%	-0.585 (inactive)	2.5e-05 (inactive)	0.00509 (inactive)	7.6% (inactive)	5.52% (inactive)
CCOC(=O)C(NC(=O)C1CCCN1C(=O)OCc1ccccc1)C(=O)OCC (stereo not drawn)	586	7.2% (inactive)	-1.6% (inactive)	105%	-11% (inactive)	97.9%	-0.567 (inactive)	-1.7e-05 (inactive)	0.00516 (inactive)	20.4% (inactive)	32% (inactive)
Cc1nnc(SCc2cnc(-c3ccccc3)o2)[nH]c1=O	332	-2.2% (inactive)	12.4% (inactive)	92.7%	-82.5% (inactive)	118%	-0.591 (inactive)	-1.9e-05 (inactive)	0.00323 (inactive)	10.2% (inactive)	12.4% (inactive)
CC1CN(S(=O)(=O)c2cccc(C(=O)OCc3cc(=O)oc4cc(O)ccc34)c2)CC(C)O1 (stereo not drawn)	380	-2.9% (inactive)	3% (inactive)	100%	-28.2% (inactive)	83%	-0.288 (inactive)	-7.6e-05 (inactive)	0.00505 (inactive)	23.9% (inactive)	23.3% (inactive)
Cc1ccccc1CS(=O)(=O)CCC(=O)N1CCN(c2ccc(N3CCOCC3)nn2)CC1	318	-0.9% (inactive)	-19.9% (inactive)	81%	-146% (inactive)	87.2%	-0.424 (inactive)	-8.7e-08 (inactive)	0.00541 (inactive)	3.04% (inactive)	12.2% (inactive)
O=C(COC(=O)C1(c2ccccc2F)CCCC1)NC1CCS(=O)(=O)C1 (stereo not drawn)	804	-6.9% (inactive)	-2.4% (inactive)	124%	-14.4% (inactive)	106%	-0.578 (inactive)	-7.2e-06 (inactive)	0.00752 (inactive)	-1.97% (inactive)	9.43% (inactive)
CN(C)CC(=O)N1c2ccccc2CCc2ccc(NC(=O)c3ccc(N)cc3)cc21	555	-15.6% (inactive)	3.6% (inactive)	95.1%	-115% (inactive)	108%	-0.571 (inactive)	-5.5e-05 (inactive)	0.00297 (inactive)	11.3% (inactive)	26.6% (inactive)
CC1(C)CC(=O)c2cc(OCC(=O)NCCCN3CCN(c4ccccc4F)CC3)ccc2O1	398	5.8% (inactive)	-2% (inactive)	91.6%	-156% (inactive)	103%	-0.366 (inactive)	3e-05 (inactive)	0.00645 (inactive)	9.74% (inactive)	2.15% (inactive)
O=P(O)(O)c1ccccc1OCCOCCOc1ccccc1P(=O)(O)O	311	-0.9% (inactive)	8% (inactive)	60.2%	-21.3% (inactive)	86.4%	-0.308 (inactive)	-5.3e-05 (inactive)	0.00635 (inactive)	11.2% (inactive)	15.3% (inactive)
O=C1CC(C(=O)Nc2ccccc2)C2(CCCC2)O1 (stereo not drawn)	425	6% (inactive)	2.4% (inactive)	106%	-80.4% (inactive)	110%	-0.569 (inactive)	-5.8e-05 (inactive)	0.00631 (inactive)	4.72% (inactive)	6.07% (inactive)
COc1cc(C2C3=C(CC(C)(C)CC3=O)Nc3c2c(=O)[nH]c(=O)n3Cc2ccccc2)ccc1O (stereo not drawn)	271	15% (inactive)	-4.8% (inactive)	104%	-45.4% (inactive)	114%	-0.463 (inactive)	-8e-05 (inactive)	0.00547 (inactive)	9.34% (inactive)	5.06% (inactive)
COC(=O)c1cc(Br)c(=O)n(CCC2=CCCCC2)c1	559	0% (inactive)	-16.7% (inactive)	110%	6.3% (inactive)	122%	-0.497 (inactive)	9.3e-05 (inactive)	0.00488 (inactive)	-1.92% (inactive)	9.19% (inactive)
COc1ccc(CCNC(=O)c2nc3ncccn3n2)cc1OC	643	-2.3% (inactive)	13.7% (inactive)	82.2%	-12.1% (inactive)	100%	-0.447 (inactive)	-4.3e-05 (inactive)	0.00528 (inactive)	18.2% (inactive)	18.1% (inactive)
O=C(c1ccccc1)c1coc2ccc(O)c(CN3CCOCC3)c12	651	-5.8% (inactive)	8.4% (inactive)	77.4%	1.5% (inactive)	102%	-0.577 (inactive)	3.5e-06 (inactive)	0.00407 (inactive)	14.5% (inactive)	18.2% (inactive)
CC(C)(C)n1nc2c(c1NC(=O)COc1ccc(Cl)cc1)CSC2	643	3.8% (inactive)	13.9% (inactive)	93.1%	30.9% (inactive)	95.3%	-0.467 (inactive)	-3.3e-06 (inactive)	0.00791 (inactive)	18% (inactive)	25.3% (inactive)
CCOCCn1cnc2sc(C(=O)NCC(=O)OCC)c(C)c2c1=O	425	7.9% (inactive)	-1.3% (inactive)	107%	-256% (inactive)	165%	-0.55 (inactive)	-2.6e-05 (inactive)	0.00587 (inactive)	-2.53% (inactive)	-16% (inactive)
CCOC(=O)c1c(NC(=O)c2ccoc2C)sc2c1CCC2	310	0% (inactive)	-0.4% (inactive)	96.2%	-3.2% (inactive)	96.3%	-0.407 (inactive)	-1.2e-05 (inactive)	0.00584 (inactive)	15.7% (inactive)	-10.1% (inactive)
